According to ChEMBL document CHEMBL1125728, “Dopamine autoreceptor agonists as potential antipsychotics. 2. (Aminoalkoxy)-4H-1-benzopyran-4-ones” (J Med Chem, 1991):
Each block holds one compound with its values, some of them ahead of it. Active and inactive are the calls of the source. The calls are words filed in the database; no cut-off is given here.

Columns and labels:
[1] = test system: Rattus norvegicus; assay: Compound tested for % reversal of DOPA accumulation at an intraperitoneal dose of 30 mg/kg.; type: functional
Outline: (§1)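 Rats dosed 1 h before sacrifice, with GBL (750 mg/kg ip) at 30 min and NSD 1015 (100 mg/kg ip) at 25 min before sacrifice. Striatal DOPA measured by HPLC with electrochemical detection. Value is percent reversal of the GBL-induced DOPA rise.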

[2] = test system: Mus musculus; assay: Inhibition of mouse intraperitoneally.; type: functional; conditions: ip
Outline: (§2)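 Inhibition of exploratory locomotor activity, scored together with motor coordination (ataxia). ED50 generated from four to five doses, with 5–12 animals per dose.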

[3] = test system: Rattus norvegicus; assay: Inhibition of rat locomotor activity after being administered perorally.; type: functional; conditions: po; outline: as §2
[4] = test system: Rattus norvegicus; assay: Effect on DOPA accumulation level at an intraperitoneal dose of 0.5 mg/kg in rat; type: functional
[5] = target: Dopamine receptor (Rattus norvegicus) (UniProt P25115+P19020+P30729+P18901+P61169); assay: Inhibitory binding activity against dopamine receptor in rat striatal membranes using [3H]HAL as the radioligand.; type: cell membranes; design: concentration or dose not given beside the values; conditions: Striatum; Membrane; concentration not given here
Outline: (§3)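 [3H]Haloperidol displacement from rat striatal DA receptors, run in duplicate. IC50 obtained by nonlinear regression from four to five concentrations.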

[6] = Compound was tested for its inhibition of Sidman avoidance after peroral administration in Squirrel monkeys.; type: functional; conditions: po
Outline: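 Sidman avoidance in mature squirrel monkeys, oral dosing. ED50 ± SEM generated from three doses, four animals per dose.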

[7] = Compound tested for its liability for extrapyramidal side effects (EPS) in terms of no. of animals showing signs of EPS/no. of animals tested upon peroral administration at a dose of 2.5 mg/Kg; 3/3; type: functional
[8] = test system: Rattus norvegicus; assay: Compound tested for % reversal of DOPA accumulation at an intraperitoneal dose of 30 mg/kg; Inactive; type: functional, organism-based; design: dose 30 mg/kg; outline: as §1
[9] = test system: Rattus norvegicus; assay: Effect on DOPA accumulation level at an intraperitoneal dose of 30 mg/kg in rat.; type: functional
[10] = test system: Rattus norvegicus; assay: Compound tested for % reversal of DOPA accumulation at an intraperitoneal dose of 30 mg/kg. Negative value in parenthesis indicates further % increase in DOPA levels over GBL-induced increase.; type: functional; outline: as §1
[11] = test system: Rattus norvegicus; assay: Compound tested for % inhibition of DA neuronal firing at an intraperitoneal dose of 2.5 mg/kg.; type: functional; conditions: ip
[12] = test system: Rattus norvegicus; assay: Percentage of rats showing signs of stereotyped behavior at 110 mg/kg peroral dose and animals observed for 60 min postdose.; type: functional; conditions: route oral
[13] = test system: Rattus norvegicus; assay: Percentage of rats showing signs of stereotyped behavior at 55 mg/kg peroral dose and followed 1 hr later by 10 mg/kg sc of SKF-38393 and animals observed for 60 min postdose before being; type: functional
Outline: (§4)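 Naive rats, six per dose, received compound, then SKF 38393 (10 mg/kg sc) 1 h later. They were rated for repetitive rearing, head-swaying, sniffing, licking and gnawing of at least 5 s duration. Result given as the percentage of rats showing stereotypy.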

[14] = test system: Rattus norvegicus; assay: Percentage of rats showing signs of stereotyped behavior at 15 mg/kg peroral dose and followed 1 hr later by 10 mg/kg sc of SKF-38393 and animals observed for 60 min postdose before being; type: functional
Outline: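 Part 2: oral dose given to naive rats, six per dose, followed 1 h later by SKF 38393 (10 mg/kg sc). Stereotypy (repetitive rearing, head-swaying, sniffing, licking, gnawing lasting ≥5 s) rated over 60 min. Reported as percent of rats affected.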

[15] = test system: Rattus norvegicus; assay: Percentage of rats showing signs of stereotyped behavior at 30 mg/kg peroral dose and animals observed for 60 min postdose.; type: functional; conditions: route oral
[16] = target: Dopamine receptor; assay: Compound was tested for inhibitory binding activity against Dopamine receptor in rat striatal membranes using [3H]HAL as the radioligand.; type: cell membranes, Striatum, Membrane; outline: as §3
[17] = test system: Mus musculus; assay: Compound was tested for inhibition of mouse locomotor activity after being administered intraperitoneally.; conditions: ip
[18] = test system: Rattus norvegicus; assay: Compound tested for its effective dose to inhibit rat locomotor activity after sc administration of the compound.; type: functional
Outline: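 Rats dosed sc, with locomotor activity recorded for 30 min immediately after dosing. ED50 generated from four to five doses using 5–12 animals per dose, reported with ±95% confidence limits.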

[19] = test system: Rattus norvegicus; assay: Percentage of rats showing signs of stereotyped behavior at 0.3 mg/kg subcutaneous dose and animals observed for 60 min postdose.; type: functional
[20] = test system: Rattus norvegicus; assay: Compound tested for its effect on reversal of 6-OHDA induced depression in rats after sc administration.; type: functional
Outline: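 Rats lesioned at least 1 month earlier with 6-OHDA (20 μg icv) plus pargyline (50 mg/kg ip) and desipramine (25 mg/kg ip), giving about 90% brain DA depletion. Drug given sc, then locomotor activity recorded for 30 min from dosing. ED200 estimated from three or four doses, six rats per dose.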

[21] = test system: Rattus norvegicus; assay: Percentage of rats showing signs of stereotyped behavior at 30 mg/kg subcutaneous dose and animals observed for 30 min postdose.; type: functional
[22] = test system: Rattus norvegicus; assay: Percentage of rats showing signs of stereotyped behavior at 30 mg/kg subcutaneous dose and followed 1 hr later by 10 mg/kg sc of SKF-38393 and animals observed for 30 min postdose before being; type: functional; outline: as §4
[23] = test system: Rattus norvegicus; assay: Compound was tested for inhibition of […] locomotor activity after being administered perorally.; type: functional; conditions: po
Outline: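 Mice dosed orally and scored for inhibition of exploratory locomotor activity, with motor coordination (ataxia) also checked. ED50 generated from four to five doses using 5–12 animals per dose.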

[24] = test system: Rattus norvegicus; assay: Percentage of rats showing signs of stereotyped behavior at 30 mg/kg peroral dose and followed 1 hr later by 10 mg/kg sc of SKF-38393 and animals observed for 60 min postdose before being; type: functional; outline: as §4

Structure (SMILES): O=c1ccoc2cc(OCCCN3CCc4[nH]c5ccc(F)cc5c4C3)ccc12
Reversal [1]: -44%
ED50 [2]: 7.5 mg/kg
ED50 [3]: 5.5 mg/kg

Structure (SMILES): O=C(CCCN1CCC(O)(c2ccc(Cl)cc2)CC1)c1ccc(F)cc1 [HALOPERIDOL]
DOPA level [4]: 2.72 µg/g

inhibition [5]: 8%
Structure (SMILES): O=c1ccoc2cc(OCCCN3CCc4c(oc5ccccc45)C3)ccc12
Reversal [1]: 29%
ED50 [2]: 13.5 mg/kg
ED50 [3]: > 30 mg/kg

Structure (SMILES): CSc1ccc2c(c1)N(CCC1CCCCN1C)c1ccccc1S2 (configuration not stated) [THIORIDAZINE]
ED50 [6]: 3.9 mg/kg
EPS [7]: 3

inhibition [5]: 74%
Structure (SMILES): O=c1ccoc2cc(OCCCCN3CCN(c4ccccc4)CC3)ccc12
Reversal [1]: 63%

inhibition [5]: 29%
Structure (SMILES): Cc1ccccc1N1CCN(CCCOc2ccc3c(=O)ccoc3c2)CC1
ED50 [3]: > 30 mg/kg
% reversal [8]: inactive

inhibition [5]: 0%
Structure (SMILES): O=c1ccoc2cc(OCCCN3CCN(c4ncccn4)CC3)ccc12
ED50 [2]: 12.4 mg/kg
ED50 [3]: 15.6 mg/kg

inhibition [5]: 29%
Structure (SMILES): O=c1ccoc2cc(OCCCN3CCN(c4cccc(O)c4)CC3)ccc12

inhibition [5]: 0%
Structure (SMILES): O=C1CN(CCCOc2ccc3c(=O)ccoc3c2)CC(=O)N1c1ccccc1
ED50 [2]: > 30 mg/kg

inhibition [5]: 24%
Structure (SMILES): O=c1ccoc2cc(OCCCN3CCN(c4ccc(F)cc4)CC3)ccc12
DOPA level [9]: 1.36 µg/g
Reversal [10]: -42%

inhibition [5]: 23%
Structure (SMILES): O=c1ccoc2cc(OCCCN3CCN(c4ccc(Cl)c(Cl)c4)CC3)ccc12
ED50 [2]: 14 mg/kg

Structure (SMILES): O=c1ccoc2cc(OCCCN3CC=C(c4ccccc4)CC3)ccc12
inhibition in vivo at 2.5 mg/kg [11]: 90%
Animals [12]: 0%
Reversal [1]: 54%
Animals [13]: 0%
ED50 [3]: 5.5 mg/kg

Structure (SMILES): Nc1cccc(OCCCN2CCN(c3ccccc3)CC2)c1
ED50 [2]: 1.3 mg/kg

inhibition [5]: 73%
Structure (SMILES): O=c1ccoc2ccc(OCCCCN3CCN(c4ccccc4)CC3)cc12
inhibition in vivo at 2.5 mg/kg [11]: 94%
Reversal [1]: 84%
Animals [14]: 0%
Animals [15]: 0%

inhibition [5]: 26%
Structure (SMILES): CCN(CCCOc1ccc2c(=O)ccoc2c1)CCCc1ccccc1
ED50 [2]: > 30 mg/kg

inhibition [5]: 50%
Structure (SMILES): O=c1ccoc2cc(OCCCN3CCc4ccccc4C3)ccc12
ED50 [2]: 30 mg/kg

IC50 [16]: 243 nM
Structure (SMILES): O=c1ccoc2cc(OCCCN3CCC=C(c4ccccc4)C3)ccc12
ED50 [2]: 30.3 mg/kg

inhibition [5]: 40%
Structure (SMILES): O=c1ccoc2cc(OCCCN3CCC(c4ccccc4)CC3)ccc12

inhibition [5]: 35%
Structure (SMILES): O=c1ccoc2cc(OCCCN3CCN(c4cccc(Cl)c4)CC3)ccc12
Reversal [10]: -26%

inhibition [5]: 59%
Structure (SMILES): O=c1ccoc2cc(OCCCN3CCN(c4ccccc4Cl)CC3)ccc12

inhibition [5]: 10%
Structure (SMILES): O=c1ccoc2cc(OCCCN3CCN(c4ccc(Cl)cc4)CC3)ccc12
% reversal [8]: inactive

Structure (SMILES): CN1CCc2cccc3c2[C@H]1Cc1ccc(O)c(O)c1-3 [APOMORPHINE]
ED50 [17]: > 30 mg/kg
inhibition in vivo at 2.5 mg/kg [11]: 100%
ED50 [18]: 0.03 mg/kg
Reversal [1]: 104%
Animals [19]: 100%
ED50 [2]: 6.4 mg/kg
ED200 [20]: 0.005 mg/kg

Structure (SMILES): CCCN1CCCC(c2ccccc2)C1 (single isomer, unassigned; (+))
Animals [21]: 16%
ED50 [18]: 3 mg/kg
Animals [22]: 100%
ED200 [20]: 0.48 mg/kg

inhibition [5]: 38%
Structure (SMILES): Cc1cccc(N2CCN(CCCOc3ccc4c(=O)ccoc4c3)CC2)c1
% reversal [8]: inactive

inhibition [5]: 20%
Structure (SMILES): O=c1ccoc2cc(OCCCN3CCN(c4ccccc4)CC3)ccc12
inhibition in vivo at 2.5 mg/kg [11]: 68%
Reversal [1]: 56%

inhibition [5]: 48%
Structure (SMILES): COc1ccccc1N1CCN(CCCOc2ccc3c(=O)ccoc3c2)CC1

inhibition [5]: 17%
Structure (SMILES): O=c1ccoc2cc(OCCCN3CCN(c4cnccn4)CC3)ccc12
ED50 [2]: 26.3 mg/kg

inhibition [5]: 25%
Structure (SMILES): COc1ccc(N2CCN(CCCOc3ccc4c(=O)ccoc4c3)CC2)cc1

IC50 [16]: 349 nM
Structure (SMILES): O=c1ccoc2ccc(OCCCCN3CCN(c4ncccn4)CC3)cc12
inhibition in vivo at 2.5 mg/kg [11]: 100%
Reversal [1]: 100%
ED50 [2]: 3.6 mg/kg
ED50 [3]: 8.2 mg/kg

inhibition [5]: 36%
Structure (SMILES): Cc1ccc(N2CCN(CCCOc3ccc4c(=O)ccoc4c3)CC2)cc1
% reversal [8]: inactive

inhibition [5]: 0%
Structure (SMILES): Cc1cccc(N2CCN(CCCOc3ccc4c(=O)ccoc4c3)CC2)c1C

inhibition [5]: 41%
Structure (SMILES): Cc1ccc(N2CCN(CCCOc3ccc4c(=O)ccoc4c3)CC2)cc1C
Reversal [1]: -29%

inhibition [5]: 31%
Structure (SMILES): O=c1ccoc2cc(OCCCN3CCN(Cc4ccccc4)CC3)ccc12
ED50 [2]: > 30 mg/kg

inhibition [5]: 9%
Structure (SMILES): O=c1ccoc2cccc(OCCCN3CCN(c4ccccc4)CC3)c12
ED50 [3]: > 30 mg/kg
% reversal [8]: inactive

Structure (SMILES): C1=C(c2ccccc2)CCN(CCCCc2c[nH]c3ccccc23)C1
ED50 [18]: 4.69 mg/kg
ED50 [2]: 0.1 mg/kg
ED50 [23]: 4.8 mg/kg
Animals [15]: 0%
Animals [24]: 0%
ED200 [20]: 0.29 mg/kg

IC50 [16]: 884 nM
Structure (SMILES): O=c1ccoc2cc(OCCCN3CCCN(c4ccccc4)CC3)ccc12
ED50 [2]: > 30 mg/kg
